This note sets out measurements from ChEMBL document CHEMBL2346621, “Discovery of novel tricyclic indole derived inhibitors of HCV NS5B RNA dependent RNA polymerase” (Bioorg Med Chem, 2013).

Data set [1] relates to Hepatitis C virus. The data set can be described thus: Inhibition of HCV-1b Con-1 C-terminal His6x-tagged NS5B delta21 RNA dependent RNA polymerase expressed in Escherichia coli JM109 (DE3) assessed as [alpha-33P]CTP incorporation in RNA after 30 mins by scintillation counting analysis. Details: species or system Hepatitis C virus subtype 1b. The note with it: Con1, JM 109, 0.5 h.

Data set [2] has as its system Hepatitis C virus. Put plainly: Antiviral activity against Hepatitis C virus infected in human hepatoma cells assessed as reduction in replicon RNA level. The format is functional, organism-based, Hepacivirus hominis. The method, boiled down:
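Replicon-bearing hepatoma cells were used. EC50 is the concentration that reduces viral RNA levels by 50%.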
A general note: Replicon systems follow genome replication, usually without infectious particles.

Data set [3] is described as follows: Cytotoxicity against human hepatoma cells assessed as cell viability by MTS assay. In kind it is cell-based. A digest of the protocol:
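Cellular toxicity was measured by MTS assay, with GAPDH also used as an internal control, and expressed as CC50.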
In general terms: Tetrazolium assays rely on reduction of a dye to a coloured formazan, in cell work by metabolically active cells.

Data set [4] is described as follows: AUC (0 to 6 hrs) in rat at 10 mg/kg, po. The format is ADME, organism-based. Details: time < 6 hr, dose 10 mg/kg, route oral. The following applies: plasma. A digest of the protocol: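 Rapid rat assay: single oral 10 mg/kg dose in 0.4% HPMC. Plasma AUC integrated over 0–6 h after dosing (AUC0–6 h).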

The term IC50 denotes the concentration needed to halve the response being measured. In general, EC50 refers to the concentration giving half of the maximal effect. What is called CC50 is the concentration that lowers cell viability or growth by half. By AUC(0-t) is commonly meant exposure summed from dosing to a finite time, without extrapolation to infinity.

`O=C(O)c1c(-c2ccc[nH]c2=O)c2c3occ(Cl)c3ccc2n1Cc1cc(F)ccc1F`: the IC50 in the data set with Hepatitis C virus [1] is 7 nM. Moreover, the EC50 in the data set on Hepatitis C virus [2] was determined as 120 nM. The CC50 in data set [3] is greater than 10000 nM.
As to `Cc1coc2c1ccc1c2c(-c2ccc[nH]c2=O)c(C(=O)O)n1Cc1cc(F)ccc1F`, in the data set on Hepatitis C virus [1], the IC50 worked out at 2900 nM. The half-maximal cytotoxic concentration (CC50) in data set [3] was greater than 10000 nM.
Take `Cc1ccc(Cn2c(C(=O)NS(C)(=O)=O)c(-c3ccc[nH]c3=O)c3c4occc4ccc32)c(C)c1`: the IC50 in the data set on Hepatitis C virus [1] stood at 6 nM. The EC50 in the data set with Hepatitis C virus [2] came to 60 nM. For the same compound, in data set [3], the CC50 was greater than 10000 nM.
For `Cc1ccccc1Cn1c(C(=O)NS(C)(=O)=O)c(-c2ccc[nH]c2=O)c2c3occc3ccc21`, the half-maximal inhibitory concentration (IC50) in the data set with Hepatitis C virus [1] was 10 nM. Also, the EC50 in the data set with Hepatitis C virus [2] is 50 nM. In addition, in data set [4], the AUC(0-t) at 6 h was found to be 1.2 µM·h. Also, the CC50 in data set [3] was greater than 10000 nM.
For `CCS(=O)(=O)NC(=O)c1c(-c2ccc[nH]c2=O)c2c3occc3ccc2n1Cc1cc(F)ccc1F`, in that order: 6 nM, 110 nM, 0.7 µM·h and greater than 10000 nM.
As for `CCc1coc2c1ccc1c2c(-c2ccc[nH]c2=O)c(C(=O)O)n1Cc1cc(F)ccc1F`, in the data set on Hepatitis C virus [1], the IC50 was greater than 5000 nM. In addition, in data set [3], the CC50 was greater than 10000 nM.
For the compound `CS(=O)(=O)NC(=O)c1c(-c2ccc[nH]c2=O)c2c3occc3ccc2n1Cc1ccccc1Cl`, in the data set on Hepatitis C virus [1], the half-maximal inhibitory concentration (IC50) was 3 nM. Further, the 50% effective concentration (EC50) in the data set on Hepatitis C virus [2] is 50 nM. The CC50 in data set [3] was greater than 10000 nM.
On the same counts, the results for `O=C(O)c1c(-c2ccc[nH]c2=O)c2c3c(ccc2n1Cc1cc(F)ccc1F)OC(F)(F)O3` are 7 nM, 2000 nM and greater than 10000 nM.
For the compound `O=C(O)c1c(-c2ccc[nH]c2=O)c2c3c(ccc2n1Cc1cc(F)ccc1F)CCC3`, the half-inhibitory concentration (IC50) in the data set with Hepatitis C virus [1] came out at 27 nM. The EC50 in the data set with Hepatitis C virus [2] amounted to 3500 nM. The AUC(0-t) at 6 h in data set [4] amounted to 104 µM·h. Moreover, the cytotoxic concentration (CC50) in data set [3] was greater than 10000 nM.
For `CS(=O)(=O)NC(=O)c1c(-c2ccc[nH]c2=O)c2c3occc3ccc2n1Cc1ccc(F)cc1F`, in that order: 31 nM, 80 nM, 2.4 µM·h and greater than 10000 nM.
`O=C(O)c1c(-c2ccc[nH]c2=O)c2c3c(ccc2n1Cc1cc(F)ccc1F)CCO3`: the half-maximal inhibitory concentration (IC50) in the data set with Hepatitis C virus [1] worked out at 8 nM. In addition, the EC50 in the data set with Hepatitis C virus [2] was 460 nM. Moreover, the AUC(0-t) at 6 h in data set [4] amounted to 11 µM·h. Besides, in data set [3], the CC50 is greater than 10000 nM.
Take `O=C(NS(=O)(=O)C1CC1)c1c(-c2ccc[nH]c2=O)c2c3occc3ccc2n1Cc1cc(F)ccc1F`: the IC50 in the data set on Hepatitis C virus [1] amounted to 16 nM. In addition, the EC50 in the data set on Hepatitis C virus [2] is 50 nM. The CC50 in data set [3] is greater than 10000 nM.
For `O=C(O)c1c(-c2ccc[nH]c2=O)c2c3ccoc3ccc2n1Cc1cc(F)ccc1F`, in that order: 34 nM, 3100 nM and greater than 10000 nM.
As to `O=C(O)c1c(-c2ccc[nH]c2=O)c2c3ncsc3ccc2n1Cc1cc(F)ccc1F`, the IC50 in the data set with Hepatitis C virus [1] amounted to 9 nM. The EC50 with Hepatitis C virus [2] amounted to 700 nM. Also, the CC50 in data set [3] was greater than 10000 nM.
On to `CC(C)S(=O)(=O)NC(=O)c1c(-c2ccc[nH]c2=O)c2c3occc3ccc2n1Cc1cc(F)ccc1F`, for which the 50% inhibitory concentration (IC50) in the data set on Hepatitis C virus [1] was 8 nM. Besides, the 50% effective concentration (EC50) with Hepatitis C virus [2] is 50 nM. In addition, the AUC(0-t) at 6 h in data set [4] stood at 1 µM·h. Further, the 50% cytotoxic concentration (CC50) in data set [3] is greater than 10000 nM.
Take `O=C(O)c1c(-c2ccc[nH]c2=O)c2c3occc3ccc2n1Cc1cc(F)ccc1F`: the IC50 with Hepatitis C virus [1] worked out at 31 nM. Further, the EC50 with Hepatitis C virus [2] was determined as 160 nM. The compound further showed an AUC(0-t) at 6 h in data set [4] of 146 µM·h. In addition, the half-maximal cytotoxic concentration (CC50) in data set [3] is greater than 10000 nM.
For `CS(=O)(=O)NC(=O)c1c(-c2ccc[nH]c2=O)c2c3occc3ccc2n1Cc1cc(C(N)=O)ccc1F`, the half-inhibitory concentration (IC50) in the data set on Hepatitis C virus [1] came out at 10 nM. Also, the half-maximal effective concentration (EC50) in the data set with Hepatitis C virus [2] came to 30 nM. For the same compound, the cytotoxic concentration (CC50) in data set [3] was greater than 10000 nM.
On to `Cc1cc2ccc3c(c(-c4ccc[nH]c4=O)c(C(=O)O)n3Cc3cc(F)ccc3F)c2o1`, for which the IC50 in the data set with Hepatitis C virus [1] stood at 21 nM. Moreover, in the data set on Hepatitis C virus [2], the half-maximal effective concentration (EC50) was found to be 2000 nM. The 50% cytotoxic concentration (CC50) in data set [3] was greater than 10000 nM.
For the compound `Cc1cccc(Cn2c(C(=O)NS(C)(=O)=O)c(-c3ccc[nH]c3=O)c3c4occc4ccc32)c1F`, the concentration for half-maximal inhibition (IC50) in the data set on Hepatitis C virus [1] turned out to be 3 nM. Moreover, the EC50 with Hepatitis C virus [2] amounted to 30 nM. The compound further yielded an AUC(0-t) at 6 h in data set [4] of 0.3 µM·h. Further, the CC50 in data set [3] is greater than 10000 nM.
Turning to `O=C(NS(=O)(=O)Cc1ccccc1)c1c(-c2ccc[nH]c2=O)c2cc(Cl)ccc2n1Cc1cc(F)ccc1F`, the half-inhibitory concentration (IC50) with Hepatitis C virus [1] was 10 nM. The EC50 in the data set on Hepatitis C virus [2] is 1000 nM.
Consider `CS(=O)(=O)NC(=O)c1c(-c2ccc[nH]c2=O)c2c3occc3ccc2n1Cc1cc(F)ccc1F`, for which the half-inhibitory concentration (IC50) in the data set on Hepatitis C virus [1] amounted to 9 nM. Besides, the 50% effective concentration (EC50) with Hepatitis C virus [2] amounted to 50 nM. Moreover, the exposure AUC(0-t) at 6 h in data set [4] worked out at 11 µM·h. Further, the 50% cytotoxic concentration (CC50) in data set [3] is greater than 10000 nM.
For the compound `O=C(O)c1c(-c2ccc[nH]c2=O)c2c3scnc3ccc2n1Cc1cc(F)ccc1F`, the IC50 with Hepatitis C virus [1] came out at 1700 nM. In data set [4], this compound gave an exposure AUC(0-t) at 6 h of 104 µM·h. Also, in data set [3], the CC50 is greater than 10000 nM.
On to `CS(=O)(=O)NC(=O)c1c(-c2ccc[nH]c2=O)c2c3occc3ccc2n1Cc1ccccc1F`, for which the IC50 in the data set on Hepatitis C virus [1] is 8 nM. The EC50 in the data set on Hepatitis C virus [2] is 100 nM. For the same compound, the exposure AUC(0-t) at 6 h in data set [4] is 9.5 µM·h. Further, in data set [3], the CC50 is greater than 10000 nM.
